Experimental data from ChEMBL document CHEMBL3769376, “Discovery of I-BRD9, a Selective Cell Active Chemical Probe for Bromodomain Containing Protein 9 Inhibition” (J Med Chem, 2016).
Calls of active or inactive are those of the source. The rule behind the calls is not given here.

Tests used:
[1] = organism: Homo sapiens; test: Positive modulator activity at human GABA-A receptor at <5 uM by electrophysiology
[2] = target: Alpha-2C adrenergic receptor (Homo sapiens) (UniProt P18825); test: Inhibition of human alpha 2c adrenergic receptor at <5 uM by TR-FRET assay
Chain of Alpha-2C adrenergic receptor (Homo sapiens) (P18825 whole entry): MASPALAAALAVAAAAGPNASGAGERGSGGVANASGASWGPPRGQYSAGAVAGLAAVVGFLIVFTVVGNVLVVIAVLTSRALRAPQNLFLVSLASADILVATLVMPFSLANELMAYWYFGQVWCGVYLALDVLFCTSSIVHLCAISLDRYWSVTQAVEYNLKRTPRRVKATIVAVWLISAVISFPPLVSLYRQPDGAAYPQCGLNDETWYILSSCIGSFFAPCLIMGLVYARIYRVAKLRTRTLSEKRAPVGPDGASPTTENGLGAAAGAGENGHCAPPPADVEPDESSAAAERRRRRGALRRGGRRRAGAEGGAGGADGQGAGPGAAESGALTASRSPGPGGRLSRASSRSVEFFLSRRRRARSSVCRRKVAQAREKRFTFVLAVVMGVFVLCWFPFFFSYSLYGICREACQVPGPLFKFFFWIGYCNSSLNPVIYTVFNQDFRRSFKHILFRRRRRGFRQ

[3] = target: Voltage-dependent L-type calcium channel subunit alpha-1C (Homo sapiens, UniProt Q13936); test: Inhibition of human Cav1.2 channel at <5 uM by electrophysiology
[4] = target: T1, Bromodomain-containing protein 9 (Homo sapiens) (UniProt Q9H8M2); conditions: Kasumi 1, 10 uM
T1 sequence (whole entry): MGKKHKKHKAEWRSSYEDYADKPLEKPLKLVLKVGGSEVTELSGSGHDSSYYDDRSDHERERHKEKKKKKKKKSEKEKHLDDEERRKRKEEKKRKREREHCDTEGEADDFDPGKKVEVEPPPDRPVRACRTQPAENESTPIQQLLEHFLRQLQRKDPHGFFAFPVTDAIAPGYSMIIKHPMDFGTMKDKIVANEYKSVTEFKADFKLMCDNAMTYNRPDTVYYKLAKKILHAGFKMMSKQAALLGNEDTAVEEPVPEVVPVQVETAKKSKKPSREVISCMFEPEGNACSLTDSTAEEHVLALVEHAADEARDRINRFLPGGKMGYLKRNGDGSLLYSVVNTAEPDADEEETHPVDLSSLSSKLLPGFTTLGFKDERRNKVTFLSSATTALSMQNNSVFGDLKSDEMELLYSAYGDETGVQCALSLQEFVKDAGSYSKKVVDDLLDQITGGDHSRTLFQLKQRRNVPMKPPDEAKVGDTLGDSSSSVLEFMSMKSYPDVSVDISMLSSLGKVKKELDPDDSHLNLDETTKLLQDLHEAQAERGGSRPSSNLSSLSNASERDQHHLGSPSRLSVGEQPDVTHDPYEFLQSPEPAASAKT

[5] = Permeability of the compound by PAMPA; type: ADME; conditions: read-out: permeability
[6] = target: Kappa-type opioid receptor (Homo sapiens) (UniProt P41145); test: Agonist activity at human kappa opiod receptor at <5 uM by scintillation proximity assay
Chain of Kappa-type opioid receptor (Homo sapiens) (P41145 whole entry): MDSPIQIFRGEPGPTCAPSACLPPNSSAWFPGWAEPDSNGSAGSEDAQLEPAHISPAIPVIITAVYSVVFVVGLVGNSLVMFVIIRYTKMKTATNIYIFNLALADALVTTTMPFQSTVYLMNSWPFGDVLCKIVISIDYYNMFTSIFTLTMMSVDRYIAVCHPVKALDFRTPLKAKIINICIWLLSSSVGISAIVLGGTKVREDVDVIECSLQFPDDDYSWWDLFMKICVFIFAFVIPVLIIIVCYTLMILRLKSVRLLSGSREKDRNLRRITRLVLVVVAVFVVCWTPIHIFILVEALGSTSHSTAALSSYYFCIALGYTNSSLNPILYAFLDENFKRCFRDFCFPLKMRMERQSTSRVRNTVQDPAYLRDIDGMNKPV

[7] = target: Muscarinic acetylcholine receptor M2 (Homo sapiens) (UniProt P08172); test: Antagonist activity at human muscarinic 2 receptor assessed as change in intracellular calcium level at <5 uM by fluorescence assay; type: functional, cell-based
Chain of Muscarinic acetylcholine receptor M2 (Homo sapiens) (P08172 whole entry): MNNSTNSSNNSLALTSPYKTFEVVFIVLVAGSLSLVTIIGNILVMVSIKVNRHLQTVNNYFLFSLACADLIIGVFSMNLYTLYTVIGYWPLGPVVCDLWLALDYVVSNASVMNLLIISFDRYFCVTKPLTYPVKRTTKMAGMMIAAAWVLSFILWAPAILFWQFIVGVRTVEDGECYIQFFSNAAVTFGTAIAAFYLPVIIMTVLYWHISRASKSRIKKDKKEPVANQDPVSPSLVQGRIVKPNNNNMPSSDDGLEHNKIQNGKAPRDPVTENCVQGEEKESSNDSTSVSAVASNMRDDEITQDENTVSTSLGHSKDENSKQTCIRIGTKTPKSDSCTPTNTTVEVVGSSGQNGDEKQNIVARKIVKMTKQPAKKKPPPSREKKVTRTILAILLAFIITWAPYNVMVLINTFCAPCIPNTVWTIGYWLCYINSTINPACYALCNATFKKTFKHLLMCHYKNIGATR

[8] = target: Beta-2 adrenergic receptor (Homo sapiens) (UniProt P07550); test: Antagonist activity at human beta-2 adrenergic receptor at <5 uM by TR-FRET assay
Chain of Beta-2 adrenergic receptor (Homo sapiens) (P07550 whole entry, looked up): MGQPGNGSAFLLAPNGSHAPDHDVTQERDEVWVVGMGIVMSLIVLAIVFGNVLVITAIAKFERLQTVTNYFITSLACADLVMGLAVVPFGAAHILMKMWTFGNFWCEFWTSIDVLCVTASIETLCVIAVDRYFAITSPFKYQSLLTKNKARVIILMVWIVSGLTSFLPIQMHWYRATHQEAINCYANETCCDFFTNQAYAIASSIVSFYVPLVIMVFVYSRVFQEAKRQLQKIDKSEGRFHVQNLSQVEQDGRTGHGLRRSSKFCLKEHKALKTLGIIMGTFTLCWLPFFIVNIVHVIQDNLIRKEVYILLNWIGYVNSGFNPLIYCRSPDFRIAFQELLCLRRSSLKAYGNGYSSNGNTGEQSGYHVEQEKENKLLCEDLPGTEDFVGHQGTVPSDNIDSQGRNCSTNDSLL

[9] = target: Tyrosine-protein kinase Lck (Homo sapiens) (UniProt P06239); test: Inhibition of human LCK at <5 uM by IMAP assay
[10] = target: D(2) dopamine receptor (Homo sapiens) (UniProt P14416); test: Antagonist activity at human D2 dopamine receptor at <5 uM by scintillation proximity assay
Chain of D(2) dopamine receptor (Homo sapiens) (P14416 whole entry): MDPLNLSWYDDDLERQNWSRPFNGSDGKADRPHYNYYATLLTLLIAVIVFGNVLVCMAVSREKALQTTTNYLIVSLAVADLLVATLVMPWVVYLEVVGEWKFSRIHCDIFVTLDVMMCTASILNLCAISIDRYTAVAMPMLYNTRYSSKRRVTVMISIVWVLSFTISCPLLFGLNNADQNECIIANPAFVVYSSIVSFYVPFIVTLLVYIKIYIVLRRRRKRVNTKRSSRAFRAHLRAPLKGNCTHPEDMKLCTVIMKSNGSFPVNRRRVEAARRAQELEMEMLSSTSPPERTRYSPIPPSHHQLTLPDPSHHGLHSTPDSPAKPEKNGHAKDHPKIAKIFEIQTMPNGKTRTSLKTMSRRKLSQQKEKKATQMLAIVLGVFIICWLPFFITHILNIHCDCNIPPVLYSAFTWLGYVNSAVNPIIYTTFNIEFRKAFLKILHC

[11] = Lipophilicity, logD of the compound at pH 7.4; type: physicochemical; conditions: buffer
[12] = target: Sodium-dependent noradrenaline transporter (Homo sapiens) (UniProt P23975); test: Antagonist activity at human NE transporter at <5 uM by scintillation proximity assay
Chain of Sodium-dependent noradrenaline transporter (Homo sapiens) (P23975 whole entry): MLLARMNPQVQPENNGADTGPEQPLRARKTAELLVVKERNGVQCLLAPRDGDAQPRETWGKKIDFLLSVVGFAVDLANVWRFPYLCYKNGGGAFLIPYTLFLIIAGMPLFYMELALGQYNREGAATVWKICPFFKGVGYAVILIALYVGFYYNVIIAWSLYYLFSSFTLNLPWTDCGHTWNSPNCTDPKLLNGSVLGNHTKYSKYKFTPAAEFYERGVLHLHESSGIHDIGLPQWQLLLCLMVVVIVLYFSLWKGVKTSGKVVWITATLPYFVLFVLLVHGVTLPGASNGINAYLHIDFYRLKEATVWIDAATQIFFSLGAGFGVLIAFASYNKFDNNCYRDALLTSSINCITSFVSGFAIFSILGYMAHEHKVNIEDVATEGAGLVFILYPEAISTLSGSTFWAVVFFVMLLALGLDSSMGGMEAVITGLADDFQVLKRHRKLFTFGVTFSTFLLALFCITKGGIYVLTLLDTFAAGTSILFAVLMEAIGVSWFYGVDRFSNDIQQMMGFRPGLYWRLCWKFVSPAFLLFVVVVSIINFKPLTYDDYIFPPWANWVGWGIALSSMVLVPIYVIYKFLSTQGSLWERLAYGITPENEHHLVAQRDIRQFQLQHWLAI

[13] = target: Histamine H1 receptor (Homo sapiens) (UniProt P35367); test: Antagonist activity at human histamine H1 receptor assessed as change in intracellular calcium level at <5 uM by fluorescence assay; type: functional, cell-based
Chain of Histamine H1 receptor (Homo sapiens) (P35367 whole entry): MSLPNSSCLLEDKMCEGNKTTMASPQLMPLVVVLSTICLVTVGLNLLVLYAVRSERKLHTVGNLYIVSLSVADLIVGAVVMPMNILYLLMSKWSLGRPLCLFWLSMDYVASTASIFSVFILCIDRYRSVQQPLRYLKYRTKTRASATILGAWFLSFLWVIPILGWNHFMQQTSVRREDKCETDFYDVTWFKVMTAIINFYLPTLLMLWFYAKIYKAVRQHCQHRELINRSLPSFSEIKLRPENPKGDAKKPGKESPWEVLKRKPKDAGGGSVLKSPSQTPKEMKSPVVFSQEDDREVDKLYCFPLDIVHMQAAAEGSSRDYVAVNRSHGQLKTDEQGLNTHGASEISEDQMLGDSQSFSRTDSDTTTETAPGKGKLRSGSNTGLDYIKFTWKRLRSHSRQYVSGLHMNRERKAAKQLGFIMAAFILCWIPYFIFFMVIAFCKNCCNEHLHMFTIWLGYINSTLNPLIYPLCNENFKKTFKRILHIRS

[14] = target: 5-hydroxytryptamine receptor 3A (Homo sapiens) (UniProt P46098); test: Agonist activity at human 5HT3 receptor assessed as change in intracellular calcium level at <5 uM by fluorescence assay; type: cell-based
[15] = target: Vasopressin V1a receptor (Homo sapiens) (UniProt P37288); test: Antagonist activity at human vasopressin V1a receptor assessed as change in intracellular calcium level at <5 uM by fluorescence assay; type: functional, cell-based
[16] = target: Prostaglandin G/H synthase 2 (Homo sapiens) (UniProt P35354); test: Inhibition of human COX2 at <5 uM by FLINT assay
[17] = organism: Homo sapiens; test: Agonist activity at human GABA-A receptor at <5 uM by electrophysiology
[18] = target: T1, Bromodomain-containing protein 9 (Homo sapiens); conditions: Kasumi 1, 10 uM; remark: listed apart in the source
[19] = target: Beta-2 adrenergic receptor (Homo sapiens) (UniProt P07550); test: Agonist activity at human beta-2 adrenergic receptor at <5 uM by TR-FRET assay
[20] = target: Bromodomain-containing protein 3 (Homo sapiens, UniProt Q15059); test: Inhibition of BRD3 in human HUT78 cells incubated for 45 mins by chemoproteomic competition binding assay; type: cell-based
Chain of Bromodomain-containing protein 3 (Q15059 whole entry): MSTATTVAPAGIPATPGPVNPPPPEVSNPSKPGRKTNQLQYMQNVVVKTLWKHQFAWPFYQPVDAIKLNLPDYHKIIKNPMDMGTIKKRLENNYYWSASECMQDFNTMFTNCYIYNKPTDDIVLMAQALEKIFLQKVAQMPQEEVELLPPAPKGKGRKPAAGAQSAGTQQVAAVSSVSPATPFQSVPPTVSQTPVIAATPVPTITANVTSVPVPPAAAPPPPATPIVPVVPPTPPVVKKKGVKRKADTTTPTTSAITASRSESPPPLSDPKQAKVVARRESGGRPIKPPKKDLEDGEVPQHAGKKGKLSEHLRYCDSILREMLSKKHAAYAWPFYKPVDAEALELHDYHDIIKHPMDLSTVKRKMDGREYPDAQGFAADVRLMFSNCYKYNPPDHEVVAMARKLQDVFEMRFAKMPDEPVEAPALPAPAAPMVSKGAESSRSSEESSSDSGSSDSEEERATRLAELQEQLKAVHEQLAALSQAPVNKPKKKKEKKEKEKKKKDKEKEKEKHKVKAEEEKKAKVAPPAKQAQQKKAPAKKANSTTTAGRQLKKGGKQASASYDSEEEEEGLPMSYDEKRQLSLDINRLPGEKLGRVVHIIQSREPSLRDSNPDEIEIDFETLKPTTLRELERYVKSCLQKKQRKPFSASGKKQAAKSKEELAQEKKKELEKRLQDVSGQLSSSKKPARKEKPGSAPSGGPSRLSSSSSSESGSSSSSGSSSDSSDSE
Summary of the method: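 Nuclear and tight-chromatin extracts were prepared from HuT78 cells grown in spinner flasks. Compound was spiked into the mixed extracts at a range of doses and incubated for 45 min at 4 °C. Extracts were then incubated with sepharose beads derivatised with 2.0 mM of an amine-bearing bromodomain ligand. Beads were washed with 0.2% NP-40 lysis buffer and eluted in SDS/DTT. BRD3 was read out by Western blot.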

[21] = target: Sodium channel protein type 5 subunit alpha (Homo sapiens, UniProt Q14524); test: Inhibition of human Nav1.5 channel at <5 uM by electrophysiology
[22] = target: 5-hydroxytryptamine receptor 1B (Homo sapiens) (UniProt P28222); test: Agonist activity at human 5HT1B receptor at <5 uM by scintillation proximity assay
[23] = target: Cannabinoid receptor 2 (Homo sapiens) (UniProt P34972); test: Agonist activity at human CB2 receptor at <5 uM by Yeast FDLu assay
[24] = target: Adenosine receptor A2a (Homo sapiens) (UniProt P29274); test: Agonist activity at human Adenosine A2a receptor at <5 uM by TR-FRET assay
[25] = target: Muscarinic acetylcholine receptor M2 (Homo sapiens) (UniProt P08172); test: Agonist activity at human muscarinic 2 receptor assessed as change in intracellular calcium level at <5 uM by fluorescence assay; type: functional, cell-based
[26] = target: D(2) dopamine receptor (Homo sapiens) (UniProt P14416); test: Agonist activity at human D2 dopamine receptor at <5 uM by scintillation proximity assay
[27] = target: 5-hydroxytryptamine receptor 2C (Homo sapiens) (UniProt P28335); test: Antagonist activity at human 5HT2C receptor assessed as change in intracellular calcium level at <5 uM by fluorescence assay; type: functional, cell-based
Chain of 5-hydroxytryptamine receptor 2C (Homo sapiens) (P28335 whole entry): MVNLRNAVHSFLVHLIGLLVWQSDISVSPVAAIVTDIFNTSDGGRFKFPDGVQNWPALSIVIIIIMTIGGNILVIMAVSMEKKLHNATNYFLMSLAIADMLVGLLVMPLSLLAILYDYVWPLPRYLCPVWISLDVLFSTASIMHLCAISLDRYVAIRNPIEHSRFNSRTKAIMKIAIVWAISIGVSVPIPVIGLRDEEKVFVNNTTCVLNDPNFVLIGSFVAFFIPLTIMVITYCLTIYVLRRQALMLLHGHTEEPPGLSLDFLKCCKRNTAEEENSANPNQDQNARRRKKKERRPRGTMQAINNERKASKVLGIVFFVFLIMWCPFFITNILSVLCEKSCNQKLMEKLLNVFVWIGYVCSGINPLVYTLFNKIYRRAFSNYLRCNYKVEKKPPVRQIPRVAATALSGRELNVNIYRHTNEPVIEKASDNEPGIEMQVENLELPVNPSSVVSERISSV

[28] = target: D(1A) dopamine receptor (Homo sapiens) (UniProt P21728); test: Antagonist activity at human D1 dopamine receptor at <5 uM by TR-FRET assay
[29] = target: Mu-type opioid receptor (Homo sapiens) (UniProt P35372); test: Agonist activity at human mu opiod receptor at <5 uM by scintillation proximity assay
[30] = target: Substance-P receptor (Homo sapiens) (UniProt P25103); test: Antagonist activity at human NK1 receptor assessed as change in intracellular calcium level at <5 uM by fluorescence assay; type: functional, cell-based
Chain of Substance-P receptor (Homo sapiens) (P25103 whole entry): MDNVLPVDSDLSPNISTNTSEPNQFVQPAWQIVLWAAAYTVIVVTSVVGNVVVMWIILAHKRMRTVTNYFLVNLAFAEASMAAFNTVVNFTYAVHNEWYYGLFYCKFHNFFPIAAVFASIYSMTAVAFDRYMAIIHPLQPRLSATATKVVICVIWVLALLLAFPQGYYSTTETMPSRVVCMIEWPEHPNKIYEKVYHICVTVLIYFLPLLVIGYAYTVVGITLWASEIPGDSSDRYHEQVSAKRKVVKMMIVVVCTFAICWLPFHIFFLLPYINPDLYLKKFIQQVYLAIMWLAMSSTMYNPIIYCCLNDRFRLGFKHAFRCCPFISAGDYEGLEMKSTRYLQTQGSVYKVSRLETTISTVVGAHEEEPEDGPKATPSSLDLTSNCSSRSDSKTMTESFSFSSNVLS

[31] = target: Sodium-dependent serotonin transporter (Homo sapiens) (UniProt P31645); test: Antagonist activity at human SERT transporter at <5 uM by scintillation proximity assay
[32] = target: 5-hydroxytryptamine receptor 2C (Homo sapiens) (UniProt P28335); test: Agonist activity at human 5HT2C receptor assessed as change in intracellular calcium level at <5 uM by fluorescence assay; type: functional, cell-based
[33] = target: Alpha-1B adrenergic receptor (Homo sapiens) (UniProt P35368); test: Antagonist activity at human Alpha 1b adrenergic receptor assessed as change in intracellular calcium level at <5 uM by fluorescence assay; type: functional, cell-based

CCn1cc(-c2cccc(C(F)(F)F)c2)c2sc(C(=N)NC3CCS(=O)(=O)CC3)cc2c1=O
Activity [1]: inactive
inhibition [2]: inactive
inhibition (INH) [3]: Not Active
inhibition [4]: Active
Papp [5]: 21 ×10⁻⁶ cm/s
Activity [6]: inactive
inhibition [7]: inactive
inhibition [8]: inactive
inhibition [9]: inactive
inhibition [10]: inactive
logD [11]: 3.7
inhibition [12]: inactive
inhibition [13]: inactive
Activity [14]: inactive
inhibition [15]: inactive
inhibition [16]: inactive
Activity [17]: inactive
inhibition [18]: Active
Activity [19]: inactive
IC50 [20]: > 50.1 µM
inhibition (INH) [21]: Not Active
Activity [22]: inactive
Activity [23]: inactive
Activity [24]: inactive
Activity [25]: inactive
Activity [26]: inactive
inhibition [27]: inactive
inhibition [28]: inactive
Activity [29]: inactive
inhibition [30]: inactive
inhibition [31]: inactive
Activity [32]: inactive
inhibition [33]: inactive
